Shown are actives, neighbours in structure and some others; about 5.6% of the full set was active somewhere.
CHOP inh – inhibitors of CHOP promoter induction, primary screen, cell-based, unfolded protein response, luciferase reporter | hit rate 3.8% among 220,000 | AID 2732, 2010 | inhibition, % at 10 µM | CHO-K1 CHOP-promoter luciferase, tunicamycin-induced, 15-18 h;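 active = compounds that reduced the stress-induced luciferase reporter signal by more than about 70% of percent inhibition, limit read from the data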;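 note: 0% = tunicamycin plus vehicle and 100% = wells without tunicamycin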
aDG glyco up – activators of alpha-DG glycosylation, primary screen, uHTS, Pro5-aDG cells, AlphaScreen | AID 624168, 2012 | alpha-DG glycosylation AlphaScreen (IIH6); 0% Pro5, 100% B10-LARGE cell signal | hit rate 0.22% among 360,000 | activation, % at 10 µM;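 active = activation of at least 8% versus controls, or a plate z-score of at least 8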;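 note: Pro5 are CHO cells carrying HIG-tagged alpha-DG that lacks glycosylation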
MPTP block – mitochondrial permeability transition pore inhibitors, primary screen, biochemical, isolated mouse mitochondria, absorbance | Ca2+ swelling absorbance, 30 min | inhibition, % at 10 µM | hit rate 1.4% among 360,000 | AID 602449, 2012;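 active = inhibition of 50% or more, scaled per plate between neutral and stimulator controls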;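 note: 0% = DMSO wells given calcium and 100% = 1 mM EGTA wells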
GRIN3A LBD mod – binders of NR3A ligand-binding domain, primary screen, biophysical, differential scanning fluorimetry, uHTS; Glutamate receptor ionotropic, NMDA 3A (GRIN3A) ligand-binding domain; NR3A LBD differential scanning fluorimetry, Tm shift; 0% = protein alone, 100% = glycine-bound protein; Tm shift relative to glycine control, % at 25 µM; hit rate 2.5% among 340,000; AID 1259313, 2017;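 active = melting temperature shift of at least 10% of the positive control shift, at one fixed dose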
UPR CHOP act – activators of apoptotic CHOP UPR arm, primary screen, cell-based, CHO-CHOP luciferase reporter, luminescence, uHTS | activation, % at 10 µM | UPR activation; percent of tunicamycin response over DMSO baseline | hit rate 0.34% among 330,000;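 active = at 10 µM dose, activation of 40% or more, normalized to positive control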;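 note: 100% = tunicamycin at 10 µg/mL and 0% = DMSO alone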
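System: CHO-CHOP luciferase reporter cell line | Buffer or medium: F12 medium containing 10% fetal bovine serum | Doses: One dose, 10 µM in 0.5% DMSO | Times: 6 h compound exposure at 37 °C after overnight seeding | Signal: Luciferase luminescence | Read-out: % activation vs tunicamycin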
UPR XBP1 act – activators of adaptive XBP1 UPR arm, primary screen, cell-based, CHO-XBP1 luciferase reporter, luminescence, uHTS | IRE1-XBP1 UPR activation; percent of tunicamycin response, DMSO as zero | activation, % at 20 µM | hit rate 0.33% among 330,000 | AID 463104, 2010;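 active = versus positive control, 20 µM dose yields 30% or more activation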;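 note: 100% = tunicamycin at 10 µg/mL and 0% = DMSO only wells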
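Test system: CHO-XBP1 luciferase reporter cells | Buffer or medium: Serum-containing F12 medium, 10% FBS | Schedule: 6 h compound exposure at 37 °C, 5% CO2 | Detection: Steady-Glo luciferase glow luminescence, 10 min after reagent addition | Read-out basis: Activation, % of tunicamycin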
Active calls of the source: *; x = not tested or not shown.

SMILES	CHOP inh	aDG glyco up	MPTP block	GRIN3A LBD mod	UPR CHOP act	UPR XBP1 act
C[C@H]1CN([C@@H](C)CO)C(=O)c2cccc(NC(=O)Nc3ccc(C(F)(F)F)cc3)c2O[C@@H]1CN(C)Cc1ccc(Cl)c(Cl)c1	x	0	2	12*	17	13
Cn1c(=NC(=O)c2cccc([N+](=O)[O-])c2)sc2ccccc21	73*	0	2	-1	18	6
CC1(C)CC(=O)C2=C(C1)N=C1SCCC(=O)N1C2c1cccc([N+](=O)[O-])c1 (centres undefined)	-2	0	0	-1	0	1
Cc1cccc(C(=O)OCc2cncs2)c1	1	0	-2	0	2	0
C[C@H](NC(=O)[C@@H]1CSC2c3ccccc3C(=O)N21)C(=O)NCc1c(F)cccc1Cl (some centres undefined)	x	0	4	1	2	-4
CCCOC(=O)c1ccc(NC(=O)c2ccoc2C)cc1	52	1	-6	1	3	6
O=C(O)CSc1ccc(NC(=O)Nc2ccccc2F)cc1	-4	0	1	10*	0	-6
CCOC(=O)C1(Cc2cccc(OC)c2)CCN(C/C=C/c2ccccc2)CC1	50	1	22	2	-1	0
CCOC(=O)c1ccc(NC(=S)N2CCSC2c2ccc(Cl)cc2)cc1 (centres undefined)	45	0	20	19*	x	x
CCCN(CCC)Cc1c(C(=O)OCC)nnn1-c1nonc1N	86*	1	2	1	-2	1
CC1Cc2ccccc2N1C(=O)CSc1nnc2c(n1)[nH]c1ccc(F)cc12 (centres undefined)	48	0	19	22*	-1	1
Cc1nc2ccccc2c(=O)[nH]1	-9	0	-1	-2	0	0
CC(=O)Nc1ccc(Nc2ccc([N+](=O)[O-])cn2)cc1	x	0	0	11*	3	-3
CCCC(C(=O)N(C)CC(=O)Nc1ccc(N2CCOCC2)cc1)c1ccccc1 (centres undefined)	x	0	-3	-2	1	-1
NC(=S)N/N=C/c1ccc(-c2ccc([N+](=O)[O-])cc2)o1	23	0	-2	2	5	4
CCCCN(C(=O)COC(=O)COc1c(C)cc(C)cc1C)c1c(N)n(CCC)c(=O)[nH]c1=O	x	0	0	32*	1	-4
Nc1nc2ccccc2n1/N=C/c1ccc(-c2ccccc2)o1	48	0	6	30*	7	2
OC(c1ccc(F)c(F)c1)c1ncc(-c2cccc(F)c2)[nH]1 (centres undefined)	x	0	-1	x	x	x
C#CCn1c(=NC(=O)c2cc(Cl)sc2Cl)sc2cc(S(N)(=O)=O)ccc21	-26	0	3	31*	2	-1
Nc1cc2c(cc1Br)-c1ccc(F)cc1C2O (centres undefined)	x	0	0	18*	x	x
Cc1ccnc(SCCn2c(N3CCC(C)CC3)nc3c2c(=O)[nH]c(=O)n3C)n1	22	0	0	13*	x	x
CCN1CCN(C(=O)c2ccc(CS(=O)(=O)Cc3ccccc3C)o2)CC1	x	0	0	-1	0	-2
Cc1nn(-c2ccccc2)c(Cl)c1/C=N/NC(=O)c1cccc(S(=O)(=O)N2CCCC2)c1	25	1	11	5	3	4
Cc1cc(F)ccc1S(=O)(=O)N1CCCOC1CNC(=O)C(=O)NC1CCCC1 (centres undefined)	x	1	1	0	-1	-4
Cc1nc(SCc2cccc(F)c2)[nH]c(=O)c1C#N	1	0	1	13*	1	-1
SMILES	CHOP inh	aDG glyco up	MPTP block	GRIN3A LBD mod	UPR CHOP act	UPR XBP1 act
O=[N+]([O-])c1ccc(Cl)c(S(=O)(=O)Nc2cccc(-c3ccc(N4CCCC4)nn3)c2)c1	x	0	-1	16*	5	-1
CC1(C)CC(=O)C2=C(C1)N(Cc1ccco1)C(=O)C2(NC(=O)c1cccnc1)C(F)(F)F (centres undefined)	15	0	4	-2	-1	-1
Cc1cc(=O)[nH]c2sc(C(=O)N3c4ccccc4CC3C)c(N)c12 (centres undefined)	x	0	2	0	1	-3
COC(=O)c1c(NC(=O)COC(=O)CNC(=O)c2cccc(OC(F)F)c2)sc(C)c1C	x	0	-2	x	x	x
C=CCn1cc(C(=O)NCCCN(CC)CC)c(=O)c2cc(S(=O)(=O)N3CCC(C)CC3)ccc21	x	0	-1	0	2	-7
O[C@@H]([C@H](O)[C@H](O)CBr)[C@H](O)CBr	x	0	-1	1	0	-1
COCC1CCCN(C(=O)c2ccc3nc(Cc4cccc(Cl)c4)oc3c2)C1 (centres undefined)	x	0	0	-2	5	-2
COc1ccc(-c2nnc(N3CCC(C)CC3)c3ccccc23)cc1	85*	0	20	0	0	0
CCN(c1ccc(NS(=O)(=O)c2cc(Cl)ccc2Cl)cc1)C(C)C	93*	0	2	-8	2	0
CCCCN(CC)CCCNC(=O)c1ccc(CS(=O)(=O)c2ccccc2C)o1	x	0	-2	0	-2	-3
N#CC12CCCCC1CC1CCCCC1(C#N)N2CCO (centres undefined)	25	0	-2	-4	1	-3
Nc1nnc(-c2ccc(Cl)cc2Cl)s1	-9	0	-1	12*	7	0
O=C(O)Cc1cn(Cc2ccc(F)cc2)c2ccccc12	-5	0	0	-3	47*	-2
Cc1ccc(NC(=O)C(C)Sc2nc(=O)cc(N)n2-c2ccccc2)cc1 (centres undefined)	73*	0	-1	-2	-1	0
CCc1cccc2c(C(=O)Cn3nnc(-c4ccc(OC)c(OC)c4)n3)c[nH]c12	72*	4	-3	2	-1	-3
O=C(N/N=C/c1cccc(O)c1)c1ccccc1O	1	0	2	8	0	2
Cc1cccnc1NC(=O)c1cc2ccccc2oc1=O	90*	0	-2	-3	-7	-5
C/C(=N\NC(=O)c1c(Cl)cnn1C)c1ccc(NC(=O)c2ccc(Br)o2)cc1	x	0	0	14*	2	4
CCc1nc2c(OCCn3cccc3)cccn2c1N(C)C(=O)c1ccccc1F	x	0	0	x	x	x
CC(C)(C)c1ccc(NC(=O)CNC2CCCc3ccccc32)cc1 (centres undefined)	91*	1	2	-4	0	1

High-throughput results from PubChem.
